The source made the active and inactive calls. The rule behind the calls is not given here.
Columns and labels:
Mus musculus [1] = test: Analgesic activity in sc dosed mouse by hot plate assay; assay type: functional
Rhesus monkey [2] = test: Physical dependence capacity in rhesus monkey assessed as suppression/precipitation of abstinence syndrome at 0.5 to 8 mg/kg; assay type: organism-based, Macaca mulatta; set-up: dose 0.5-8 mg/kg; conditions: in vivo
How it was run: (§1)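 Monkey single-dose suppression test for physical dependence capacity. Abstinence signs were scored for suppression or precipitation across the dose range given in each line.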

Rhesus monkey [3] = test: Narcotic antagonist activity in morphine-dependent monkey assessed as precipitation of abstinence syndrome; assay type: functional, organism-based; conditions: Macaca mulatta; how it was run: as §1
Rhesus monkey [4] = test: Physical dependence capacity in rhesus monkey assessed as suppression/precipitation of abstinence syndrome at 0.4 to 6.4 mg/kg; assay type: organism-based, Macaca mulatta; set-up: dose 0.4-6.4 mg/kg; conditions: in vivo; how it was run: as §1
Rhesus monkey [5] = test: Physical dependence capacity in rhesus monkey assessed as suppression/precipitation of abstinence syndrome at 0.5 to 4 mg/kg; assay type: organism-based, Macaca mulatta; set-up: dose 0.5-4 mg/kg; conditions: in vivo; how it was run: as §1
Rhesus monkey [6] = test: Physical dependence capacity in rhesus monkey assessed as suppression/precipitation of abstinence syndrome at 4 mg/kg; conditions: in vivo
Mus musculus [7] = test: Toxicity in mouse at 50 mg/kg, sc; assay type: organism-based; set-up: dose 50 mg/kg, route subcutaneous; conditions: in vivo
Rhesus monkey [8] = test: Physical dependence capacity in rhesus monkey assessed as suppression/precipitation of abstinence syndrome at 0.5 to 1 mg/kg; assay type: organism-based, Macaca mulatta; set-up: dose 0.5-1 mg/kg; conditions: in vivo; how it was run: as §1
Mus musculus [9] = organism: Mus musculus

Oc1ccc2c(c1)[C@@]13CCCC[C@H]1[C@@H](C2)CN(CC1CC1)CC3 (relative stereo)
ED50 (Mus musculus [1]): 6.2 mg/kg
Activity (Rhesus monkey [2]): Non-toxic
Activity (Rhesus monkey [3]): inactive

COc1ccc2c(c1)[C@@]13CCCC[C@H]1[C@@H](C2)CN(C)CC3
ED50 (Mus musculus [1]): 3.4 mg/kg

Br.CN1CC[C@]23CCCC[C@H]2[C@@H](Cc2ccc(O)cc23)C1
ED50 (Mus musculus [1]): 0.8 mg/kg
Activity (Rhesus monkey [4]): Non-toxic

CN1CC[C@]23c4c5ccc(O)c4O[C@H]2[C@@H](O)C=C[C@H]3[C@H]1C5.Cl [MORPHINE HYDROCHLORIDE]
ED50 (Mus musculus [1]): 1.2 mg/kg

C=CCN1CC[C@]23CCCC[C@@H]2[C@@H](Cc2ccc(O)cc23)C1 (relative stereo)
ED50 (Mus musculus [1]): 19.6 mg/kg
Activity (Rhesus monkey [5]): Non-toxic
Activity (Rhesus monkey [3]): inactive

Br.CN1CC[C@]23CCCC[C@@H]2[C@@H](Cc2ccc(O)cc23)C1
ED50 (Mus musculus [1]): 2.1 mg/kg
Activity (Rhesus monkey [6]): Toxic

Oc1ccc2c(c1)[C@@]13CCCC[C@@H]1[C@@H](C2)CN(CC1CC1)CC3 (relative stereo)
Activity (Mus musculus [7]): Toxic
Activity (Rhesus monkey [5]): Non-toxic
Activity (Rhesus monkey [3]): inactive

COc1ccc2c(c1)[C@@]13CCCC[C@@H]1[C@@H](C2)CN(C)CC3
ED50 (Mus musculus [1]): 8.1 mg/kg

C=CCN1CC[C@]23CCCC[C@H]2[C@@H](Cc2ccc(O)cc23)C1 (relative stereo)
Activity (Rhesus monkey [8]): Non-toxic
Activity (Rhesus monkey [3]): inactive
ED50 (Mus musculus [9]): inactive
